From PubChem BioAssay
Compounds with a hit are over-represented: about 2.2% of the library has one in this group of screens.
Neddylation inh: inhibitors of cullin neddylation, primary screen, biochemical, TR-FRET, uHTS, NAE and Ubc12. inhibition, % at 25 µM. NEDD8-conjugating enzyme Ubc12 (Homo sapiens) + NEDD8-activating enzyme E1 regulatory …. 360,000 compounds, 0.58% hits; in the data active = inhibition above about 36%
HKDC1 inh: HKDC1 hexokinase inhibitors, primary screen, biochemical, fluorescence, uHTS. AID 493160, 2011. 340,000 compounds, 0.16% hits. recombinant HKDC1, G6PDH/diaphorase resazurin coupled fluorescence. Q2TB90. inhibition, % at 20 µM;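 active = inhibition above about 35% when tested at 20 µM, limit read from the data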;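 note: plate controls were DMSO wells with enzyme for no effect and DMSO wells lacking enzyme for full effect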
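System: Recombinant HKDC1 hexokinase | Amount: HKDC1 at 5 µg/mL | Reagent: Glucose with 1 mM ATP | Doses: Single 20 µM dose | Incubation: Reaction time 90 min, room temperature, protected from light | Signal: Coupled resazurin fluorescence, excitation 525 nm, emission 613 nm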
M18AAP inhibitor: PfM18AAP inhibitors, malaria aminopeptidase, primary screen, biochemical, QFRET, recombinant enzyme; M18 aspartyl aminopeptidase (Plasmodium falciparum 3D7); H-Glu-NHMec fluorogenic cleavage; inhibition, % at 7.35 µM; 290,000 compounds, 1.2% hits;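 active = inhibition above the campaign mean inhibition over all tested compounds plus 3 SD, cut at about 28% in these data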;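 note: 0% = plate median of test compound wells and 100% = 2 mM ZnCl2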
PfG6PD inh: PfG6PD enzyme inhibitors, primary screen, biochemical, fluorescence intensity, uHTS | glucose-6-phosphate dehydrogenase-6-phosphogluconolactonase (Plasmodium falciparum 3D7) | PfGluPho enzyme, NADPH resazurin-diaphorase fluorescence | inhibition, % at 20 µM | 350,000 compounds, 0.78% hits | AID 504690, 2011;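 active = inhibition reaching at least a set limit at 20 µM in the primary screen, cut at about 59% in these data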;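 note: 0% = DMSO wells with substrate and 100% = DMSO wells lacking glucose-6-phosphate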
PfGluPho conf: PfG6PD inhibitors, hit retest, confirmation, biochemical, fluorescence intensity, single concentration | shares compounds with PfG6PD inh | recombinant PfGluPho, NADPH-diaphorase-resazurin fluorescence | inhibition, % at 20 µM | 2,400 compounds, 34% hits;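 active = inhibition of at least 50% at 20 µM in any single replicate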;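 note: 0% = DMSO with substrate and 100% = DMSO lacking glucose-6-phosphate substrate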
Diaphorase 10uM: diaphorase inhibitors and chemical oxidizers, confirmation, counter-screen for P. falciparum G6PD inhibitor project, biochemical, fluorescence intensity, 10 µM NADPH. shares compounds with PfG6PD inh. diaphorase-coupled resazurin reduction, NADPH 10 uM. inhibition, % at 20 µM. 820 compounds, 39% hits. AID 504862, 2011;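 active = average inhibition reaching 50% or more with the compound at 20 µM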;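 note: resorufin red fluorescence formed as diaphorase reduces resazurin using NADPH; 0% = DMSO with enzyme and 100% = DMSO without enzyme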
Diaphorase 30uM: diaphorase inhibitors and chemical oxidizers, confirmation, counter-screen for P. falciparum G6PD inhibitor project, biochemical, fluorescence intensity, 30 µM NADPH; shares compounds with PfG6PD inh; Diaphorase/resazurin coupled assay, resorufin fluorescence; inhibition, % at 20 µM; 820 compounds, 29% hits; AID 504863, 2011;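 active = inhibition averaging 50% or more, tested at 20 µM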;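 note: 0% = DMSO with enzyme and 100% = DMSO wells lacking diaphorase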
Active calls of the source: *; x = no result shown.

SMILES	Neddylation inh	HKDC1 inh	M18AAP inhibitor	PfG6PD inh	PfGluPho conf	others
C[C@H]1CN([C@@H](C)CO)C(=O)Cc2cc(NC(=O)CCC(F)(F)F)ccc2O[C@H]1CN(C)CC1CC1	-5	-4	x	5	x
CC(OC(=O)/C(C#N)=C/c1ccc(N(C)C)cc1)C(=O)N(C)Cc1ccccc1 (stereo not given)	-30	-1	5	11	x
COCCC(C(=O)Oc1c(C(C)(C)C)cc(C)cc1C(C)(C)C)c1ccccc1 (stereo not given)	5	-2	x	8	x
O=S(=O)(N=C1C=CC(=NS(=O)(=O)c2ccccc2)c2ccccc21)c1ccccc1	-9	x	x	62*	35
Cc1ccc(C)c(S(=O)(=O)NCc2ccc3c(c2)OCO3)c1	3	-4	5	18	x
O=C(/C=C/c1ccccc1)NC(NC(=S)Nc1ccc(Cl)cc1Cl)C(Cl)(Cl)Cl (stereo not given)	-2	-6	2	62*	21
COc1ccccc1NC(=O)c1ccc(NC(=O)CN2C(=O)CN(C)C2=O)cc1	-9	-4	-10	10	x
Cc1ccccc1CCNC(=O)c1cc(C2CC2)nc2c1cnn2C(C)C	x	1	x	21	x
Cc1sc(Cc2nc(O)cs2)nc1-c1ccccc1	-9	-7	1	-9	x
CN1CC(=O)N(CC(=O)Nc2ccc(N(C)C)cc2)c2ccccc2C1=O	4	4	9	63*	6
CCOc1ccc(Nc2nc3ccccc3n2C)cc1	1	-6	x	26	x
COc1cccc(C(O)c2ncc(-c3cccc(F)c3)[nH]2)c1 (stereo not given)	7	x	x	x	x
CC(C)(C)c1ccc(O)c(O)c1	-3	-1	x	81*	72*	Diaphorase 10uM=8;Diaphorase 30uM=2
O=C(O)CSc1nc2ccccc2o1	-1	6	6	-14	x
COc1ccc(NC(=O)Cn2nnc(C(=O)Nc3ccc(F)c(Cl)c3)c2N)cc1OC	10	0	-3	1	x
COc1ccccc1CN(Cc1nc2ccccc2c(=O)[nH]1)S(=O)(=O)c1ccc2ccccc2c1	-99	-3	10	59*	4
Cc1cc(=O)oc2cc(OCC(=O)Nc3ccc4[nH]c(=O)[nH]c4c3)ccc12	18	2	x	4	x
OCCCNc1c2c(nc3cc(-c4ccc(Cl)cc4)nn13)CCC2	x	-3	-8	70*	45
CN1CC2=Cc3ccccc3OC23Oc2ccccc2C=C3C1	22	10	4	120*	90*	Diaphorase 10uM=86*;Diaphorase 30uM=75*
COc1ccc(S(=O)(=O)N2CCCCCC2)cc1C(=O)OCC(=O)NC1CCS(=O)(=O)C1 (stereo not given)	-9	-1	x	3	x
Oc1ccc(C(=S)N2CCCCCC2)cc1	1	-2	-5	-21	x
C[C@H](NC(N)=O)C(=O)Nc1ccc(N2CCOCC2)c(S(=O)(=O)Nc2ccc(Cl)cc2)c1	-8	-13	x	76*	58*	Diaphorase 10uM=2;Diaphorase 30uM=-16
Cc1ccnc(NC(=O)c2ccc(NS(=O)(=O)/C=C/c3ccccc3)cc2)c1	10	1	x	-17	x
Brc1ccc(-c2cn3ccccc3n2)s1	-34	-1	8	30	x
O=C(Nc1ccncc1)c1ccc(NS(=O)(=O)c2ccc3[nH]c(=O)[nH]c3c2)cc1	5	0	-3	4	x
SMILES	Neddylation inh	HKDC1 inh	M18AAP inhibitor	PfG6PD inh	PfGluPho conf	others
O=C(Nc1ccc(OCC(F)(F)C(F)F)c(C(F)(F)F)c1)c1ccc(Cl)cc1	9	3	0	86*	-2
COc1cc(/C=N/O)cc(Br)c1OCc1ccc(Cl)cc1	5	7	7	81*	11
Cc1cc(OCCSc2nnc(-c3cccs3)n2C)ccc1Cl	1	5	2	70*	22
COc1ccc(-c2cc3ccccc3cn2)cc1	10	0	x	59*	9
COc1cccc(C(=O)Nc2ccc(NC(=O)c3ccco3)c(Cl)c2)c1	25	-5	6	70*	13
COc1ccc(Cl)cc1NC(=O)CN(C)C(=O)CN1C(=O)NC(C)(c2ccc3ccccc3c2)C1=O (stereo not given)	-9	1	x	11	x
Cc1ccc(O)c(N)c1	14	0	x	44	x
CSc1ccc(NC(N)=S)cc1	7	11	0	1	x
Cc1ccc2nc(-c3ccc(-c4ccccn4)s3)cn2c1	18	3	2	65*	39
NS(=O)(=O)c1cccc(NC(=O)CSc2nnc(-c3ccncc3)n2C2CC2)c1	-4	4	x	21	x
COc1ccc(Nc2cc(C)c3ccc(O)cc3n2)cc1	x	-6	-6	72*	20
CNC(=S)N/N=C(\C)c1ccc(N2CCOCC2)cc1	8	-8	-2	1	x
O=C(Nc1nccc(-c2cccs2)n1)c1ccccc1Cl	-22	6	-1	142*	110*	Diaphorase 10uM=102*;Diaphorase 30uM=81*
CN1c2ccccc2N(C)C1(C)c1ccccc1	11	22	4	64*	10
CC1(OC(=O)CCc2ccccc2)C(=O)C=C2C=C(c3ccc(C#N)cc3)N(c3ccccc3)C=C2C1=O (stereo not given)	5	32	x	72*	23
CCn1nc(NC(C)=O)c2cc3ccc(C)cc3nc21	26	2	5	16	x
COc1ccc2oc(=O)c(-c3nnc(N)s3)cc2c1	38	7	9	-4	x
O=C1C=CC(=O)N1CCNc1ncc(C(F)(F)F)cc1Cl	-5	-7	-123	79*	66*	Diaphorase 10uM=-5;Diaphorase 30uM=-11
COc1ccc(S(=O)(=O)Oc2ccc(C(=S)N3CCOCC3)cc2OC)cc1	0	-9	2	-13	x
COc1ccccc1-n1c(=S)[nH]c2c(sc(=S)n2-c2ccccc2C)c1=O	0	-2	-6	72*	23
O=C1C2C3C=CC(C3)C2S(=O)(=O)C2C3C=CC(C3)C12 (stereo not given)	-5	x	x	-12	x
